Assay results pooled from the literature.

| species | medium | route | dose | time | setting | concentration | SMILES |
| --- | --- | --- | --- | --- | --- | --- | --- |
| male Sprague-Dawley rat | blood | oral | 20 mg/kg | 4 h | – | 6.36 µM | Cc1ccc(-c2cc(C(F)(F)F)nn2-c2ccc(S(N)(=O)=O)cc2)cc1 |
| Wistar rat | plasma | oral | 0.3 mg/kg | 24 h | single dose | 5 ng/mL | CCc1cc(-c2noc(-c3cc(OC)nc(C4CCCC4)c3)n2)cc(C)c1OC[C@@H](O)CO |
| rat | brain | oral | 10 mg/kg | 1 h | – | ~10 µM | COc1ccc(C)c2sc(NC(=O)c3ccncc3)nc12 |
| male Sprague-Dawley rat | plasma | oral | 30 mg/kg | 2 h | single dose | 9750 ng/mL | COc1cccc(-c2n[nH]c(SCc3ccccn3)n2)c1OC |
| male Sprague-Dawley rat | plasma | oral | 1 mg/kg | 1 h | – | 9.55 ng/mL | CCOC(=O)[C@@]12C[C@@H]1[C@@H](n1ccc3c(NC)nc(C#Cc4ccc(Cl)s4)nc31)[C@H](O)[C@@H]2O |
| male Sprague-Dawley rat | plasma | oral | 10 mg/kg | 1 h | – | 8.29 ng/mL | Cc1noc(C)c1Cn1cc(N2C(=O)CN(Cc3cccc(O)c3)C2=O)cn1 |
| male Sprague-Dawley rat | CSF | oral | 50 mg/kg | 4 h | multiple doses, once daily | 301 ng/mL | COc1nc(-c2cc(C)c(N[C@@H](C)c3cc(F)cc(F)c3)nn2)ccc1-n1cnc(C)c1 |
| female Lewis rat | brain | intraperitoneal | 50 mg/kg | 1 h | single dose | 43 µM | NC(=O)C(c1ccccc1)(c1ccc(F)cc1)c1ccc(F)cc1 |
| male Sprague-Dawley rat | spleen | oral | 30 mg/kg | 4 h | – | 6.13 ng/mL | COc1ccc2c(=O)n(C)c(-c3ccccc3)nc2c1 |
| Wistar rat | plasma | oral | 10 mg/kg | 8 h | – | 278 ng/mL | CN(C(=O)n1cnc(-c2ccc[n+]([O-])c2)c1)C1CCCCC1 |
| male Sprague-Dawley rat | plasma | oral | 100 mg/kg | 8 h | single dose | 5.2 ng/mL | Cc1noc(C)c1Cn1cc(N2C(=O)N(Cc3cccc(O)c3)C(C)(C)C2=O)cn1 |
